# Measurements pooled from the literature.
# Lines come from different studies, so protocols differ.
SMILES,organism,test,system,conditions,endpoint,value
C=C[C@]1(C)C[C@@H](OC(=O)CS[C@@H]2C[C@H]3CC[C@@H](C2)N3C)[C@]2(C)[C@H](C)CC[C@]3(CCC(=O)[C@H]32)[C@@H](C)[C@@H]1O,Streptococcus agalactiae,microbial growth,,clinical isolate,MIC90,0.0312 µg/mL
C[C@@H]1[C@H](O)[C@@H](C)/C=C/C=C/C=C/C=C/C=C/C=C/C=C/[C@H](O[C@@H]2O[C@H](C)[C@@H](O)[C@H](N)[C@@H]2O)C[C@@H]2O[C@](O)(C[C@@H](O)C[C@@H](O)[C@H](O)CC[C@@H](O)C[C@@H](O)CC(=O)O[C@H]1C)C[C@H](O)[C@H]2C(=O)O,Candida tropicalis,"microbial growth, broth dilution",ATCC13803,48 h,MIC,32 µg/mL
OC(Cn1cncn1)(Cn1cncn1)c1ccc(F)cc1F,Candida tropicalis,"microbial growth, broth dilution",,,MIC,8 µg/mL
CC(=O)ON=C1C=CC(=C(C#N)c2ccccc2)C=C1,Candida tropicalis,"microbial killing, broth dilution",ATCC13803,48 h,MFC,4 µg/mL
CC(=O)N1CCN(c2ccc(OCC3COC(Cn4ccnc4)(c4ccc(Cl)cc4Cl)O3)cc2)CC1 (stereo not shown),Candida tropicalis,"microbial growth, broth dilution",CGMCC2,48 h,MIC,1 µM
NNC(=O)c1ccncc1,Mycolicibacterium smegmatis,microbial growth,,,MIC90,17.7 µM
C[C@@H]1[C@H](O)[C@@H](C)/C=C/C=C/C=C/C=C/C=C/C=C/C=C/[C@H](O[C@@H]2O[C@H](C)[C@@H](O)[C@H](N)[C@@H]2O)C[C@@H]2O[C@](O)(C[C@@H](O)C[C@@H](O)[C@H](O)CC[C@@H](O)C[C@@H](O)CC(=O)O[C@H]1C)C[C@H](O)[C@H]2C(=O)O,Candida tropicalis,"microbial growth, broth dilution",CGMCC2,48 h,MIC,< 0.25 µM
CC(=O)NC[C@H]1CN(c2ccc(N3CCOCC3)c(F)c2)C(=O)O1,Streptococcus viridans,microbial growth,,clinical isolate,MIC90,1 µg/mL
N#CC(=C1C=CC(=NOC(=O)OCc2ccccc2)C=C1)c1ccccc1,Candida tropicalis,"microbial growth, broth dilution",ATCC13803,48 h,MIC,128 µg/mL
CO[C@H]1/C=C/O[C@@]2(C)Oc3c(C)c(O)c4c(O)c(c(/C=N/N5CCN(C)CC5)c(O)c4c3C2=O)NC(=O)/C(C)=C\C=C\[C@H](C)[C@H](O)[C@@H](C)[C@@H](O)[C@@H](C)[C@H](OC(C)=O)[C@@H]1C,Mycolicibacterium smegmatis,microbial growth,,,MIC90,1.52 µM
